Measured values from ChEMBL document CHEMBL1152173, “Synthesis and in vitro evaluation of the antifungal activities of dihydropyrimidinones” (2008).
≈ marks a conversion by molar mass, not a printed value. Calls of active or inactive are those of the source. The rule behind the calls is not given here.

How the values were obtained:
Trichoderma koningii [1] = assay: Antifungal activity against Trichoderma koningii assessed as radial growth at 1% after 72 hrs by poison food technique of Flack relative to control; format: functional
Summary of the method: (§1)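 Acetone stock added to molten sterilized PDA to final 0.5–7%, plated in 90 mm dishes with compound-free plates as control. Each plate was inoculated with a 9 mm disc from a 4-day-old culture, incubated at 25 ± 1 °C, and colony diameter measured at 24 h intervals. % inhibition = (control − treatment)/control × 100; three replicates averaged.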

Trichoderma koningii [2] = assay: Antifungal activity against Trichoderma koningii assessed as radial growth at 3% after 72 hrs by poison food technique of Flack relative to control; format: functional; summary of the method: as §1
Trichoderma koningii [3] = assay: Antifungal activity against Trichoderma koningii assessed as radial growth at 7% after 72 hrs by poison food technique of Flack relative to control; format: functional; summary of the method: as §1
Trichoderma hamatum [4] = assay: Antifungal activity against Trichoderma hamatum assessed as radial growth at 0.5% after 24 hrs by poison food technique of Flack relative to control; format: functional
Trichoderma hamatum [5] = assay: Antifungal activity against Trichoderma hamatum assessed as radial growth at 3% after 24 hrs by poison food technique of Flack relative to control; format: functional
Trichoderma hamatum [6] = assay: Antifungal activity against Trichoderma hamatum assessed as radial growth at 5% after 24 hrs by poison food technique of Flack relative to control; format: functional; summary of the method: as §1
Trichoderma hamatum [7] = assay: Antifungal activity against Trichoderma hamatum assessed as radial growth at 7% after 24 hrs by poison food technique of Flack relative to control; format: functional; summary of the method: as §1
Trichoderma hamatum [8] = assay: Antifungal activity against Trichoderma hamatum assessed as radial growth at 0.5% after 48 hrs by poison food technique of Flack relative to control; format: functional
Trichoderma hamatum [9] = assay: Antifungal activity against Trichoderma hamatum assessed as radial growth at 1% after 48 hrs by poison food technique of Flack relative to control; format: functional
Trichoderma hamatum [10] = assay: Antifungal activity against Trichoderma hamatum assessed as radial growth at 3% after 48 hrs by poison food technique of Flack relative to control; format: functional
Trichoderma hamatum [11] = assay: Antifungal activity against Trichoderma hamatum assessed as radial growth at 5% after 48 hrs by poison food technique of Flack relative to control; format: functional; summary of the method: as §1
Trichoderma hamatum [12] = assay: Antifungal activity against Trichoderma hamatum assessed as radial growth at 7% after 48 hrs by poison food technique of Flack relative to control; format: functional; summary of the method: as §1
Trichoderma hamatum [13] = assay: Antifungal activity against Trichoderma hamatum assessed as radial growth at 0.5% after 72 hrs by poison food technique of Flack relative to control; format: functional
Trichoderma hamatum [14] = assay: Antifungal activity against Trichoderma hamatum assessed as radial growth at 1% after 72 hrs by poison food technique of Flack relative to control; format: functional
Trichoderma hamatum [15] = assay: Antifungal activity against Trichoderma hamatum assessed as radial growth at 3% after 72 hrs by poison food technique of Flack relative to control; format: functional
Trichoderma hamatum [16] = assay: Antifungal activity against Trichoderma hamatum assessed as radial growth at 5% after 72 hrs by poison food technique of Flack relative to control; format: functional; summary of the method: as §1
Trichoderma hamatum [17] = assay: Antifungal activity against Trichoderma hamatum assessed as radial growth at 7% after 72 hrs by poison food technique of Flack relative to control; format: functional; summary of the method: as §1
Trichoderma koningii [18] = assay: Antifungal activity against Trichoderma koningii assessed as radial growth at 1% after 24 hrs by poison food technique of Flack relative to control; format: functional; summary of the method: as §1
Trichoderma koningii [19] = assay: Antifungal activity against Trichoderma koningii assessed as radial growth at 3% after 24 hrs by poison food technique of Flack relative to control; format: functional; summary of the method: as §1
Trichoderma koningii [20] = assay: Antifungal activity against Trichoderma koningii assessed as radial growth at 5% after 24 hrs by poison food technique of Flack relative to control; format: functional; summary of the method: as §1
Trichoderma koningii [21] = assay: Antifungal activity against Trichoderma koningii assessed as radial growth at 7% after 24 hrs by poison food technique of Flack relative to control; format: functional; summary of the method: as §1
Trichoderma koningii [22] = assay: Antifungal activity against Trichoderma koningii assessed as radial growth at 0.5% after 48 hrs by poison food technique of Flack relative to control; format: functional; summary of the method: as §1
Trichoderma koningii [23] = assay: Antifungal activity against Trichoderma koningii assessed as radial growth at 1% after 48 hrs by poison food technique of Flack relative to control; format: functional; summary of the method: as §1
Trichoderma koningii [24] = assay: Antifungal activity against Trichoderma koningii assessed as radial growth at 3% after 48 hrs by poison food technique of Flack relative to control; format: functional; summary of the method: as §1
Trichoderma koningii [25] = assay: Antifungal activity against Trichoderma koningii assessed as radial growth at 5% after 48 hrs by poison food technique of Flack relative to control; format: functional; summary of the method: as §1
Trichoderma koningii [26] = assay: Antifungal activity against Trichoderma koningii assessed as radial growth at 7% after 48 hrs by poison food technique of Flack relative to control; format: functional; summary of the method: as §1
Trichoderma koningii [27] = assay: Antifungal activity against Trichoderma koningii assessed as radial growth at 0.5% after 72 hrs by poison food technique of Flack relative to control; format: functional; summary of the method: as §1
Trichoderma hamatum [28] = assay: Antifungal activity against Trichoderma hamatum assessed as radial growth at 7% after 24 hrs by poison food technique of Flack; format: functional, organism-based
Summary of the method: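 Poisoned-food method: acetone stock mixed into molten sterilized potato dextrose agar to final 0.5, 1, 3, 5 or 7%, poured into 90 mm plates. Plates were inoculated with a 9 mm mycelial disc from a 4-day-old pure culture and incubated at 25 ± 1 °C. Colony diameter (mm) was read every 24 h; mean of three replicates.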

Aspergillus niger [29] = assay: Antifungal activity against Aspergillus niger assessed as radial growth at 0.5% after 24 hrs by poison food technique of Flack relative to control; format: functional
Aspergillus niger [30] = assay: Antifungal activity against Aspergillus niger assessed as radial growth at 1% after 24 hrs by poison food technique of Flack relative to control; format: functional
Aspergillus niger [31] = assay: Antifungal activity against Aspergillus niger assessed as radial growth at 3% after 24 hrs by poison food technique of Flack relative to control; format: functional
Aspergillus niger [32] = assay: Antifungal activity against Aspergillus niger assessed as radial growth at 5% after 24 hrs by poison food technique of Flack relative to control; format: functional
Aspergillus niger [33] = assay: Antifungal activity against Aspergillus niger assessed as radial growth at 7% after 24 hrs by poison food technique of Flack relative to control; format: functional
Aspergillus niger [34] = assay: Antifungal activity against Aspergillus niger assessed as radial growth at 0.5% after 48 hrs by poison food technique of Flack relative to control; format: functional
Aspergillus niger [35] = assay: Antifungal activity against Aspergillus niger assessed as radial growth at 1% after 48 hrs by poison food technique of Flack relative to control; format: functional
Aspergillus niger [36] = assay: Antifungal activity against Aspergillus niger assessed as radial growth at 3% after 48 hrs by poison food technique of Flack relative to control; format: functional
Aspergillus niger [37] = assay: Antifungal activity against Aspergillus niger assessed as radial growth at 7% after 48 hrs by poison food technique of Flack relative to control; format: functional
Aspergillus niger [38] = assay: Antifungal activity against Aspergillus niger assessed as radial growth at 0.5% after 72 hrs by poison food technique of Flack relative to control; format: functional
Aspergillus niger [39] = assay: Antifungal activity against Aspergillus niger assessed as radial growth at 1% after 72 hrs by poison food technique of Flack relative to control; format: functional
Aspergillus niger [40] = assay: Antifungal activity against Aspergillus niger assessed as radial growth at 3% after 72 hrs by poison food technique of Flack relative to control; format: functional
Aspergillus niger [41] = assay: Antifungal activity against Aspergillus niger assessed as radial growth at 5% after 72 hrs by poison food technique of Flack relative to control; format: functional
Aspergillus niger [42] = assay: Antifungal activity against Aspergillus niger assessed as radial growth at 7% after 72 hrs by poison food technique of Flack relative to control; format: functional
Trichoderma hamatum [43] = assay: Antifungal activity against Trichoderma hamatum; format: functional
Trichoderma koningii [44] = assay: Antifungal activity against Trichoderma koningii; format: functional
Aspergillus niger [45] = assay: Antifungal activity against Aspergillus niger; format: functional

CCOC(=O)C1=C(C)NC(=S)NC1c1ccc(N(C)C)cc1 (stereo not given)
inhibition (INH) (Trichoderma koningii [1]): 0% | inhibition (INH) (Trichoderma koningii [2]): 15.77% | inhibition (INH) (Trichoderma koningii [3]): 91.1% | inhibition (INH) (Trichoderma hamatum [4]): 8.92% | inhibition (INH) (Trichoderma hamatum [5]): 75% | inhibition (INH) (Trichoderma hamatum [6]): 100% | inhibition (INH) (Trichoderma hamatum [7]): 100% | inhibition (INH) (Trichoderma hamatum [8]): 5.25% | inhibition (INH) (Trichoderma hamatum [9]): 12.4% | inhibition (INH) (Trichoderma hamatum [10]): 74.44% | inhibition (INH) (Trichoderma hamatum [11]): 100% | inhibition (INH) (Trichoderma hamatum [12]): 100% | inhibition (INH) (Trichoderma hamatum [13]): 8.39% | inhibition (INH) (Trichoderma hamatum [14]): 13.9% | inhibition (INH) (Trichoderma hamatum [15]): 40.39% | inhibition (INH) (Trichoderma hamatum [16]): 96.68% | inhibition (INH) (Trichoderma hamatum [17]): 97.57% | inhibition (INH) (Trichoderma koningii [18]): 3.84% | inhibition (INH) (Trichoderma koningii [19]): 41.69% | inhibition (INH) (Trichoderma koningii [20]): 92.3% | inhibition (INH) (Trichoderma koningii [21]): 100% | inhibition (INH) (Trichoderma koningii [22]): 0% | inhibition (INH) (Trichoderma koningii [23]): 0% | inhibition (INH) (Trichoderma koningii [24]): 18.75% | inhibition (INH) (Trichoderma koningii [25]): 86.21% | inhibition (INH) (Trichoderma koningii [26]): 95.31% | inhibition (INH) (Trichoderma koningii [27]): 0% | Activity (Trichoderma hamatum [28]): Active | inhibition (INH) (Aspergillus niger [29]): 0% | inhibition (INH) (Aspergillus niger [30]): 13.6% | inhibition (INH) (Aspergillus niger [31]): 30% | inhibition (INH) (Aspergillus niger [32]): 100% | inhibition (INH) (Aspergillus niger [33]): 100% | inhibition (INH) (Aspergillus niger [34]): 0% | inhibition (INH) (Aspergillus niger [35]): 0% | inhibition (INH) (Aspergillus niger [36]): 40% | inhibition (INH) (Aspergillus niger [37]): 100% | inhibition (INH) (Aspergillus niger [38]): 0% | inhibition (INH) (Aspergillus niger [39]): 0% | inhibition (INH) (Aspergillus niger [40]): 51.98% | inhibition (INH) (Aspergillus niger [41]): 78.39% | inhibition (INH) (Aspergillus niger [42]): 100% | MIC (Trichoderma hamatum [43]): 0.025 µg/mL (≈ 0.0783 µM) | MIC (Trichoderma koningii [44]): 0.025 µg/mL (≈ 0.0783 µM) | MIC (Aspergillus niger [45]): 0.35 µg/mL (≈ 1.1 µM)

CCOC(=O)C1=C(C)NC(=O)NC1c1ccccc1O (stereo not given)
inhibition (INH) (Trichoderma koningii [1]): 0.67% | inhibition (INH) (Trichoderma koningii [2]): 25.16% | inhibition (INH) (Trichoderma koningii [3]): 97.31% | inhibition (INH) (Trichoderma hamatum [4]): 0% | inhibition (INH) (Trichoderma hamatum [5]): 63.84% | inhibition (INH) (Trichoderma hamatum [6]): 89.47% | inhibition (INH) (Trichoderma hamatum [7]): 100% | inhibition (INH) (Trichoderma hamatum [8]): 0% | inhibition (INH) (Trichoderma hamatum [9]): 22.44% | inhibition (INH) (Trichoderma hamatum [10]): 68.75% | inhibition (INH) (Trichoderma hamatum [11]): 94.23% | inhibition (INH) (Trichoderma hamatum [12]): 100% | inhibition (INH) (Trichoderma hamatum [13]): 0% | inhibition (INH) (Trichoderma hamatum [14]): 15.84% | inhibition (INH) (Trichoderma hamatum [15]): 59.1% | inhibition (INH) (Trichoderma hamatum [16]): 95.07% | inhibition (INH) (Trichoderma hamatum [17]): 96.78% | inhibition (INH) (Trichoderma koningii [18]): 0% | inhibition (INH) (Trichoderma koningii [19]): 50.72% | inhibition (INH) (Trichoderma koningii [20]): 79.71% | inhibition (INH) (Trichoderma koningii [21]): 100% | inhibition (INH) (Trichoderma koningii [22]): 0% | inhibition (INH) (Trichoderma koningii [23]): 5.2% | inhibition (INH) (Trichoderma koningii [24]): 38.81% | inhibition (INH) (Trichoderma koningii [25]): 70.83% | inhibition (INH) (Trichoderma koningii [26]): 100% | inhibition (INH) (Trichoderma koningii [27]): 0% | Activity (Trichoderma hamatum [28]): Active | inhibition (INH) (Aspergillus niger [29]): 0% | inhibition (INH) (Aspergillus niger [30]): 0% | inhibition (INH) (Aspergillus niger [31]): 37.6% | inhibition (INH) (Aspergillus niger [32]): 40% | inhibition (INH) (Aspergillus niger [33]): 100% | inhibition (INH) (Aspergillus niger [34]): 34.75% | inhibition (INH) (Aspergillus niger [35]): 17.75% | inhibition (INH) (Aspergillus niger [36]): 64.58% | inhibition (INH) (Aspergillus niger [37]): 100% | inhibition (INH) (Aspergillus niger [38]): 33.35% | inhibition (INH) (Aspergillus niger [39]): 16.07% | inhibition (INH) (Aspergillus niger [40]): 60.71% | inhibition (INH) (Aspergillus niger [41]): 66.07% | inhibition (INH) (Aspergillus niger [42]): 92.85% | MIC (Trichoderma hamatum [43]): 0.025 µg/mL (≈ 0.0905 µM) | MIC (Trichoderma koningii [44]): 0.025 µg/mL (≈ 0.0905 µM) | MIC (Aspergillus niger [45]): 0.025 µg/mL (≈ 0.0905 µM)
